In data set [1] the target is T1, G-protein coupled receptor 39 (Homo sapiens, UniProt O43194).
T1 sequence (O43194 whole entry): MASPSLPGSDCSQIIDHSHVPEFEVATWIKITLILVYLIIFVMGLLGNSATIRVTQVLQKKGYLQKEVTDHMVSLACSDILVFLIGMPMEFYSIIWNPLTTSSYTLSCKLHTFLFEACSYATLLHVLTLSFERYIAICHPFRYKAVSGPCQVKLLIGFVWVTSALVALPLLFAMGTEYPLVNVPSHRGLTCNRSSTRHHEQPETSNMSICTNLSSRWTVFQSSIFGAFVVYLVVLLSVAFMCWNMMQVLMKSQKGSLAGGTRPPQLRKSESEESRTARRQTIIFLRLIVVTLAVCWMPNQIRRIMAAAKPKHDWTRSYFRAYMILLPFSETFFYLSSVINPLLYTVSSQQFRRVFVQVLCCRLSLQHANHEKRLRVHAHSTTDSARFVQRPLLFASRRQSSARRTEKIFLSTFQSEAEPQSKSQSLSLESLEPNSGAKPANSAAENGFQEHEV
Description: Agonist activity at human GPR39 expressed in HEK293 cells co-expressing Galphaq assessed as myo-[2-3H]inositol phosphate accumulation measured after 75 mins by scintillation proximity assay. Type of data set: functional, cell-based. (Scintillation proximity formats need no separation of bound from free tracer.)

The target in data set [2] is T1, G-protein coupled receptor 39. Description: Agonist activity at human GPR39 expressed in HEK293 cells co-expressing Galphaq assessed as myo-[2-3H]inositol phosphate accumulation in presence of 10 uM Zn2+ measured after 75 mins by scintillation proximity assay. Format: functional, cell-based.
Data set [3] addresses T2, G-protein coupled receptor 39 (Homo sapiens) (UniProt O43194).
T2 sequence (whole entry): T1 sequence (O43194 whole entry)
Description: Agonist activity at GPR39 (unknown origin) expressed in COS7 cells co-expressing Galphas assessed as increase in intracellular cAMP level measured after 30 mins by chemiluminescence assay. Format: functional, cell-based. In general terms: cAMP levels reflect the balance of adenylyl cyclase and phosphodiesterase activity.

A further data set relates to Plasma. Kind of data set: Drug uptake in mouse plasma at 30 to 60 mg/kg, po administered via gavage measured after 30 to 240 mins by LC-MS/MS analysis. Conditions: in vivo. Format: ADME, organism-based. In short, it runs like this: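 Mice dosed orally at 30 mg/kg and 60 mg/kg; plasma compound concentration followed from 30 to 240 min.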
Data set [4] can be described thus: Intrinsic clearance in human liver microsomes assessed per mg protein at 3 uM measured after 45 mins by LC-MS/MS analysis. Format: ADME, microsome. The following applies: read-out: CLH. In general terms: Microsomes from liver hold many membrane-bound enzymes, among them those of drug oxidation.
The target of data set [5] is C-C chemokine receptor type 5 (Macaca mulatta) (UniProt P61813). Description: Agonist activity at full length rhesus monkey CCR5 assessed as myo-[2-3H]inositol phosphate accumulation measured after 75 mins by scintillation proximity assay. Format: functional.
Data set [6] is described as follows: Increase in CGRP-induced somatostatin release in primary gastric mucosal cells isolated from GPR39 deficient C57BL/6 mouse at 1 uM in presence of 10 uM of Zn2+ measured after 4 hrs by radioimmunoassay relative to control. Conditions: in the assay text read “C57BL/6 mouse” for “GPR39 deficient C57BL/6 mouse”. Type of data set: functional, Primary gastric mucosal cell.

The target of data set [7] is Neuromedin-U receptor 2 (Homo sapiens) (UniProt Q9GZQ4). Kind of data set: Agonist activity at human NMU2 receptor assessed as myo-[2-3H]inositol phosphate accumulation measured after 75 mins by scintillation proximity assay. Type of data set: functional.
Neuromedin-U receptor 2 (Homo sapiens), sequence (Q9GZQ4 whole entry): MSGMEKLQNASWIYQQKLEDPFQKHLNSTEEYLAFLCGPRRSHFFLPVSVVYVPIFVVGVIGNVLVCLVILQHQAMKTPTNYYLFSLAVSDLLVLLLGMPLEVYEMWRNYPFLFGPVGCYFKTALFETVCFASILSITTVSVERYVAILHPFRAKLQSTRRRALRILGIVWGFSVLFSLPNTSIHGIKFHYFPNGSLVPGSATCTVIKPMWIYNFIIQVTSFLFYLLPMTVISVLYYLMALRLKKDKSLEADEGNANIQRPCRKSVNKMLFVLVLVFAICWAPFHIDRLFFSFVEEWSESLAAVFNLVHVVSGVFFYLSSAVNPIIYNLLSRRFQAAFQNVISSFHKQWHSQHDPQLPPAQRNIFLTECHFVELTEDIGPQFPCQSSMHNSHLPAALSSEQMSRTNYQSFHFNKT
The target in data set [8] is T3, C-C chemokine receptor type 1 (Homo sapiens) (UniProt P32246).
T3 sequence (whole entry): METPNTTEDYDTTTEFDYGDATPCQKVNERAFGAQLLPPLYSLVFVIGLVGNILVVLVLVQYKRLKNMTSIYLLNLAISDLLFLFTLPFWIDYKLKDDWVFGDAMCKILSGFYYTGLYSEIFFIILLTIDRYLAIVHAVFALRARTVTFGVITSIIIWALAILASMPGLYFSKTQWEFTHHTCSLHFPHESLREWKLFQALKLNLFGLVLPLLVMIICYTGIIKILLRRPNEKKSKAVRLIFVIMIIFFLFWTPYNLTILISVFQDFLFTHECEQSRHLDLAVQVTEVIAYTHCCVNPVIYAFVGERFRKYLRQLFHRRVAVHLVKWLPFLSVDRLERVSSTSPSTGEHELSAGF
Description: Agonist activity at full length human CCR1 assessed as myo-[2-3H]inositol phosphate accumulation measured after 75 mins by scintillation proximity assay. Format: functional.

For data set [9], the target named is T3, C-C chemokine receptor type 1 (Homo sapiens). Description: Agonist activity at full length human CCR1 assessed as myo-[2-3H]inositol phosphate accumulation in presence of 10 uM Zn2+ measured after 75 mins by scintillation proximity assay. Type of data set: functional.
In data set [10] the target is T4, G-protein coupled receptor 39 (Mus musculus, UniProt Q5U431).
T4 sequence (Q5U431 whole entry): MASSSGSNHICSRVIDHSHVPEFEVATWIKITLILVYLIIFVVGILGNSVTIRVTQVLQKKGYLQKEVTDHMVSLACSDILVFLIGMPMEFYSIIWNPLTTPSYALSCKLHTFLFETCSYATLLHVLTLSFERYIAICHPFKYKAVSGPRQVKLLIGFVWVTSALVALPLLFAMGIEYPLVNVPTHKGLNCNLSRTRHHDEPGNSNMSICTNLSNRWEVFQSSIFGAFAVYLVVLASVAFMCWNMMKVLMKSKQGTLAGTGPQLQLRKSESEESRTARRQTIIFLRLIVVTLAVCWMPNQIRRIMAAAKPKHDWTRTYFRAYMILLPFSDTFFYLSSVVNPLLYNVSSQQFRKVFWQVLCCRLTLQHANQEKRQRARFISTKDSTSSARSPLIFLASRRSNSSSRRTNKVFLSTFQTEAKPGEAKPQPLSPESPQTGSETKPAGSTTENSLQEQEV
Kind of data set: Agonist activity at mouse GPR39 expressed in HEK293 cells co-expressing Galphaq assessed as myo-[2-3H]inositol phosphate accumulation measured after 75 mins by scintillation proximity assay. Format: functional, cell-based.

Data set [11] deals with Growth hormone secretagogue receptor type 1 (Homo sapiens) (UniProt Q92847). Kind of data set: Agonist activity at human ghrelin receptor ([…]) assessed as myo-[2-3H]inositol phosphate accumulation measured after 75 mins by scintillation proximity assay. Type of data set: functional.
Growth hormone secretagogue receptor type 1 (Homo sapiens), sequence (Q92847 whole entry): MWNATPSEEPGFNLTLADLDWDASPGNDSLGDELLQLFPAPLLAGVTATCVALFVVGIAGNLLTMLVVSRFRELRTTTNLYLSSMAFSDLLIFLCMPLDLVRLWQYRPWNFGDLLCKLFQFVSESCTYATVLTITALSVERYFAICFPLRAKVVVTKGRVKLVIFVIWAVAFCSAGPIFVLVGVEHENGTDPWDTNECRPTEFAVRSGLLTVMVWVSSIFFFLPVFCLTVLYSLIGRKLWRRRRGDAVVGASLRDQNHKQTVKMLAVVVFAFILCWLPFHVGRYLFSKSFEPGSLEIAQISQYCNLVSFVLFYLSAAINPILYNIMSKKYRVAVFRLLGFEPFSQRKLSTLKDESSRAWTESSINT
In data set [12] the test system is Primary gastric mucosal cell. Kind of data set: Induction of CGRP-induced somatostatin release in primary gastric mucosal cells isolated from GPR39 deficient C57BL/6 mouse at 1 uM in presence of 10 uM of Zn2+ measured after 4 hrs by radioimmunoassay. Type of data set: functional, cell-based. In short, it runs like this:
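Primary gastric mucosal cells from GPR39-KO mice, day after preparation, exposed to ligands (1 μM, 10 μM Zn2+) in triplicate for 4 h; supernatant somatostatin measured by in-house RIA and expressed as percent of medium-alone secretion; 10 nM CGRP used as a comparator stimulus; n=2.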

Data set [13] is described as follows: Half life in human liver microsomes at 3 uM measured by LC-MS/MS analysis. Format: ADME, microsome.
For data set [14], the target named is Motilin receptor (Homo sapiens) (UniProt O43193). Description: Agonist activity at human motilin receptor (412 residues) assessed as myo-[2-3H]inositol phosphate accumulation in presence of 10 uM Zn2+ measured after 75 mins by scintillation proximity assay. Format: functional.
Motilin receptor (Homo sapiens), sequence (O43193 whole entry): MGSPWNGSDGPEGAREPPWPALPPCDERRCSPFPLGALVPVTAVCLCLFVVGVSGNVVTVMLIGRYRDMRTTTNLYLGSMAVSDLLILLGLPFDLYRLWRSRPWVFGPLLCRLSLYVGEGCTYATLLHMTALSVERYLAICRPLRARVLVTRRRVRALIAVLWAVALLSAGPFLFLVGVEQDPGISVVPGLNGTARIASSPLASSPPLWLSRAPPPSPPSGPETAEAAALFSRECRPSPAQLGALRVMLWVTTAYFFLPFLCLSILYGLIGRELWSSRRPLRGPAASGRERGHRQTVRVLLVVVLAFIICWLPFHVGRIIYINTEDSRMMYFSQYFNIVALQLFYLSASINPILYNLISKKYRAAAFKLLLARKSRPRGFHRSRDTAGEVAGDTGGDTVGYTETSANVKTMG
Data set [15] deals with T4, G-protein coupled receptor 39. Kind of data set: Agonist activity at mouse GPR39 expressed in HEK293 cells co-expressing Galphaq assessed as myo-[2-3H]inositol phosphate accumulation in presence of 10 uM Zn2+ measured after 75 mins by scintillation proximity assay. Type of data set: functional, cell-based.
Data set [16] addresses T5, G-protein coupled receptor 39 (Mus musculus) (UniProt Q5U431).
T5 sequence (whole entry): T4 sequence (Q5U431 whole entry)
Description: Agonist activity at GPR39 in primary gastric mucosal cells isolated from C57BL/6 mouse assessed as myo-[2-3H]inositol phosphate accumulation in presence of 10 uM Zn2+ measured after 75 mins by scintillation proximity assay. Type of data set: functional. In short, it runs like this: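 Primary murine gastric mucosal cell cultures stimulated with ligand plus 10 μM Zn2+; inositol phosphate turnover read out as for the transfected-cell IP accumulation assay.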

One molecule from ChEMBL document CHEMBL3994609, “Model-Based Discovery of Synthetic Agonists for the Zn2+-Sensing G-Protein-Coupled Receptor 39 (GPR39) Reveals Novel Biological Functions” (J Med Chem, 2017) can be followed below.

Molecules are shown by their SMILES. Active and inactive are the calls of the source. No cut-off for these calls is given here.

`Cc1nn(-c2ncnc3nc[nH]c23)c2c1C(c1ccc(F)cc1Cl)CC(=O)N2` (configuration not stated): the concentration giving a half-maximal response (EC50) in [1] came out at 0.28 µM; in data set [2], 0.009 µM; in [10], 0.18 µM; in data set [15] it was 0.005 µM. In addition, the outcome in [3], in data set [5], in data set [7], in data set [8], in data set [9] and in [11] was inactive. Besides, the result in data set [12] and in [14] was inactive. Further, in the data set with Plasma, the Drug uptake result is reported as “Active”. Moreover, in data set [4], the microsomal CLint at 3 µM came out at 23.7 µL/min/mg. For the same molecule, the Activity in data set [6] was 53%; in data set [16], “Dose-dependent effect”. In data set [13], this molecule gave a half-life at 3 µM of 58 min.

In general, EC50 refers to the concentration at which the effect is half-maximal. As a reminder, the half-life is the time in which the quantity being followed falls by half.
